The RNAGym collection of RNA variant scans (doi:10.1126/science.aae0568)
Variants at the floor of the assay were thinned out.

B1: tRNA (parent)
chain: GUUCCGUUGGCGUAAUGGUAACGCGUCUCCCUCCUAAGGAGAAGACUGCGGGUUCGAGUCCCGUACGGAACG

Variants of: B1
Experiment: yeast fitness relative to wild type (ratio to wild type); higher = fitter; tRNA-Arg(CCU), competitive growth, 37 C, YPD
Outline: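 The tRNA-Arg(CCU) gene variants were made by chemical synthesis with a 3% per-site mutation rate at 69 sites and inserted at the native genomic locus of Saccharomyces cerevisiae. After pooling, the strains were competed in YPD at 37°C for 24 hours in six parallel replicates. Gene amplicons from the start population and each end population were read by 100-nucleotide paired-end sequencing, and Darwinian fitness relative to wild type was taken from genotype frequency changes. Genotypes needed ≥ 100 starting reads, and estimates < 0.5 were set to 0.5.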

Row | Variant | yeast fitness
1 | GUUCGGUUGGCGUAAUGGUAACGCGUCUCCCUCCUAAGGAGAAGUCUGCGGGUUCGAGUCCUGUACGGAACG | 0.725
2 | GUUCGGUUGGCGUAAUGGUAAUGCGUCUGCCUCCUAAGGAGAAGACUGCGGGUUCGAGUCCCGUACGGAACG | 0.659
3 | GUUCGGUUGGCGUAAUGGUAACGGGUCUCCCUCCUAAGGAGAAGACUGCAGGUUCGAGUUCCGUACGGUACG | ≤ 0.5
4 | GUUCGGUUGGGAUAAUGGUAACGCGUCUCCCUCCUAAGGAGAAGAUUGCGGGUUCGAGUCCCGUACGGAACG | ≤ 0.5
5 | GUUCGGUUGGCGUAAUGGUAACGUGUCUCCCUCCUAAGGAGAAGAAUGCGGGUUCGAGUCCCGUACGUAACG | ≤ 0.5
6 | GUUCGGUUGGGGUAAUGGUAACGCGUCUCCCUCCUAAGGGGAAGACUGCGGGUUCGAGUGCCGUACGGAACG | 0.588
7 | GUUCGGUUGGGGUAAUGGUAACGCGUCUCCCUCCUAAGGAGCAGACUGUGGGUUCGAGUCCCGUACGGAACG | ≤ 0.5
8 | GUUCGGUUGGAGUAAUGGCCACGCGUCUCCCUACUAAGGAGAAGACUGCGGGUUCGAGUCGCGUACGGAACG | 0.676
9 | GUUCGGUUGGCGUAAUGGUAAUGCGUCUCCCUCCUAAGGAGAAGACUGCGGGUUCGAGUCCAGUCCGGAACG | ≤ 0.5
10 | GUUCGGUUGGCGUAAUGGUAAAGCGUCUCCCUGCAAAGGAGAAGACUGCGGGUUUGAGUCCCGUACGGAACG | ≤ 0.5
11 | GUUCGGUUGGAGUAAUGGUAACGCGUCUCCCUCCUAAGGUGAAGACUGCGGGUUCGAGUCCCGCACGGAACG | 0.536
12 | GUUCGGUUGGCGUAAUGGUAAUGCGUCUCCCUCCUAGGGAGAAGACUGCCGGUUCGAGUCCCGUACGGAACG | ≤ 0.5
13 | GUUCGGUUGGAGUAAUGGUCAGGCGUCUCUGUCCUAAGGAGAAGACUGCGGGUUCGAGUCACGUACAGAACG | ≤ 0.5
14 | GUUCGGUUGGCGUAAUGGUAAAGCAUCUCCCUCCUAUGGAGAAGACUGCGGGUUCGAGUCCCGUACGGAACG | 0.596
15 | GUUCGGUUGGGGUAAUGGUAACGCGUCUCCCUCCUAAGGGGAAGACUGCGGGUUCGAGUCCCGUACGGAACG | 0.556
16 | GUUCGGUUGGCGUAAUGGUAACGGGUGUCCCUCCUAAGGAGAAGACUGCGGGUUCGAGUUCCGUACGGAACG | 0.627
17 | GUUCGGUUGGCGUAAUGGUAAUGCGUCUCCGUCCUAAGGAGAAGACUGCGGGUUCGAGUACCGUACGGAACG | ≤ 0.5
18 | GUUCGGUUGGAGUAAUGGUAACGCGUCUCCCUCCUAAGGAGAAGAGUGCGGGUUCGAGUCCCGUACGGAACG | 0.639
19 | GUUCGGUUGGAGUAGUGAUAACGCGUCUCGCUCCUAAGGAGAAGACUGCGGGUUCGAGUCCCGUACGAAACG | ≤ 0.5

Row | Variant | yeast fitness
20 | GUUCGGUUGGAGUGAUGGUAACGCCUCUGCCUCCUAAGGAGAAGACUGCGGGUUCCCGUCCCGUACGGAACG | ≤ 0.5
21 | GUUCGGUUGGCGUAAUGGUAACGCGUCUCCCUCCUAAGGAGAAGACUGCGGGUUCGAGUCCCGUGCGGUACG | 0.71
22 | GUUCGGUUGGCGUAAUGGUAACGCGUGUUCCUCCUAAGGAGAAGGCUGAGGGUUCGAGUCCCGUAUGGAACG | ≤ 0.5
23 | GUUCGGUUGGCGUAAUGGUAACGCGUCUCCCUCCUAAGGAGAAGACUGCGGGUUCGAGUCCCGUCCGAAACG | 0.671
24 | GUUCGGUUGGCGUAAUGGUAACGCGUAUCCCUCCUAAGGAGAAGACUGCGGGUUCGAGUCCCGUACGGAACG | 0.709
25 | GUUCGGUUGGAGUAAUGGCCACGCGUCUCCCUACUAAGGAGAAGACUGCGGGUUCGAGUCGCGUAUGGUACG | ≤ 0.5
26 | GUUCGGUUGGCGUAAUGGUAACGGGUCUCCCUCCUAAGGAGAAGACUGUGGGUUCGAAUCCCAUACGGAACG | ≤ 0.5
27 | GUUCGGUUGGCGUAAUGGUAACGCGUAUCCCUCCUAAGGAGAAGACUGAGGGUUCGAGUCCCGUACGGAACG | ≤ 0.5
28 | GUUCGGUUGGCGUAAUGGUAACGGGUCUCCCUCGUAAGGAGAAGAUUGCGGGUUCGAGUCACGUACGGAUCG | ≤ 0.5
29 | GUUCGGUUGGGGUAAUGGUAACGCGUCUCCCUCCCAAGGAGAAGACUGCGGGUUCGAGUCCCGUACGGAACG | 0.643
30 | GUUCGGUUGGAGUGAUGGUAACGCCUCUGCCUCCUAAGGAGAAGACUGCGGGUUCGAGUCCCGUAUGGAACG | ≤ 0.5
31 | GUUCGGUUGGGGUAAUGGUCACGCGUCUCCCUUUUAAGGAGAAGACUGCGGGUUCGAGUCCCGUACGGAACG | ≤ 0.5
32 | GUUCGGUUGGCGUAAUGGUAAGGCGUCUCCCUCCUCAGGAGAAGACUGCGGGUUCGAGUCCCGUACGGAACG | ≤ 0.5
33 | GUUCGGUUGGCGUAAUGGUAACGAGUCUCCCUCCUAAGGAGUAGACUGCGGGUUCGCGUCCCGAACGGAACG | ≤ 0.5
34 | GUUCGGUUGGCGUAAUGGUAAAGCGCCUCCCUGCUAAGGAGAAGACUGCGGGUUCGAGUCCCAUACGGAACG | ≤ 0.5
35 | GUUCGGUUGGAGUAGUGAUAACGCGUCUCGCUCCUAAGGAGAAGACUGCGGGUUCGAGUCCCGUACGGAACG | 0.587
36 | GUUCGGUUGGUGUAAUGGUAACGCGUCUCCCUCAUAAGGAGAAGACAGCGGGUUCGAGUCCCGUACGGAACG | 0.528
37 | GUUCGGUUGGCGUAAUGGUAACGCGUCUCCCUCCUAAGGAGAAGACUGCGGGUUCGAGUCCCGUUCGGAACG | 0.796
38 | GUUCGGUUGGCGUAAUGGUAACGCGUGUCCCUUCUAAGGAGAAGACUGCGGGUUCAAGUCCCGCACGGUACG | ≤ 0.5
